# Tests used:
# [1] = Inhibition of N-terminal SmBiT-fused Bacillus subtilis RNAP subunit beta' CH region expressed in Escherichia coli BL21(DE3)pLysS interaction with C- terminal LgBiT-fused Bacillus subtilis RNA polymerase sigma factor SigA expressed in Escherichia coli BL21(DE3)pLysS preincubated for 10 mins followed by RNA polymerase sigma factor SigA addition and measured after 10 mins by nano-glo luciferase assay
# How it was run: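 Split-luciferase complementation in PBS: N-SmBiT-CH (2.5 μM stock) mixed with compound at desired concentrations, 10 min at 37 °C. C-LgBiT-σA (2.5 μM stock) then added, another 10 min at 37 °C. Equal volume of Nano-Glo substrate added and luminescence read. No-drug control included. Run in triplicate with technical repeats.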
# Streptococcus pneumoniae [2] = assay: Antibacterial activity against Streptococcus pneumoniae ATCC 49619 after 20 hrs by CLSI based-broth microdilution method; format: functional; conditions: ATCC 49619, 20 h
# Acinetobacter baumannii = assay: Antibacterial activity against Acinetobacter baumannii ATCC 19606 after 20 hrs by CLSI based-broth microdilution method; format: functional; conditions: ATCC 19606 = CIP 70.34 = JCM 6841, 20 h
# Escherichia coli = assay: Antibacterial activity against Escherichia coli ATCC 25922 after 20 hrs by CLSI based-broth microdilution method; format: functional; conditions: ATCC 25922, 20 h
# Klebsiella pneumoniae = assay: Antibacterial activity against Klebsiella pneumoniae ATCC 700603 after 20 hrs by CLSI based-broth microdilution method; format: functional; conditions: ATCC 700603, 20 h
# Enterobacter cloacae = assay: Antibacterial activity against Enterobacter cloacae ATCC 13047 after 20 hrs by CLSI based-broth microdilution method; format: functional; conditions: subsp. cloacae ATCC 13047, 20 h
# Pseudomonas aeruginosa = assay: Antibacterial activity against Pseudomonas aeruginosa ATCC 27853 after 20 hrs by CLSI based-broth microdilution method; format: functional; conditions: ATCC 27853, 20 h
# Enterococcus faecalis = assay: Antibacterial activity against Enterococcus faecalis ATCC 19433 after 20 hrs by CLSI based-broth microdilution method; format: functional; conditions: ATCC 19433, 20 h
# Streptococcus agalactiae = assay: Antibacterial activity against Streptococcus agalactiae ATCC 12386 after 20 hrs by CLSI based-broth microdilution method; format: functional; conditions: ATCC 12386, 20 h
# [3] = system: Staphylococcus saprophyticus; assay: Antibacterial activity against Staphylococcus saprophyticus ATCC 15305 after 20 hrs by CLSI based-broth microdilution method; format: functional; conditions: subsp. saprophyticus ATCC 15305, 20 h
# Streptococcus pyogenes = assay: Antibacterial activity against Streptococcus pyogenes ATCC 19615 after 20 hrs by CLSI based-broth microdilution method; format: functional; conditions: ATCC 19615, 20 h
# Streptococcus pneumoniae [4] = assay: Antibacterial activity against Streptococcus pneumoniae ATCC 49619 after 16 to 20 hrs by CLSI based-broth microdilution method; format: functional
# [5] = Therapeutic index, ratio of CC50 for human A549 cells to MIC for Streptococcus pneumoniae ATCC 49619; format: toxicity; conditions: read-out: TI
# HepG2 = assay: Cytotoxicity against human HepG2 cells after 48 to 72 hrs by MTT assay; format: cell-based
# A549 = assay: Cytotoxicity against human A549 cells after 48 to 72 hrs by MTT assay; format: cell-based
# [6] = Therapeutic index, ratio of CC50 for human HepG2 cells to MIC for Streptococcus pneumoniae ATCC 49619; format: toxicity; conditions: read-out: TI
# Staphylococcus aureus [7] = assay: Antibacterial activity against Staphylococcus aureus ATCC 29213 after 20 hrs by CLSI based-broth microdilution method; format: functional; conditions: ATCC 29213, 20 h
# Staphylococcus aureus [8] = assay: Antibacterial activity against Staphylococcus aureus ATCC 25923 after 20 hrs by CLSI based-broth microdilution method; format: functional; conditions: ATCC 25923, 20 h
# [9] = system: Staphylococcus epidermidis; assay: Antibacterial activity against Staphylococcus epidermidis ATCC 12228 after 20 hrs by CLSI based-broth microdilution method; format: functional; conditions: ATCC 12228, 20 h
# [10] = Haemolytic activity in human erythrocytes at 0.1 to 10 ug/ml relative to control; format: ADME, cell-based, Erythrocyte; conditions: read-out: Activity
# How it was run: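 Human erythrocytes washed in 150 mM NaCl, resuspended in PBS pH 7.4 (2% blood); compound at final 0.1, 1 and 10 μg/mL (0.5% DMSO) for 45 min at 37 °C, n = 6; spun at 500g, 4 °C; supernatant absorbance read at 540 nm; 1% Triton X-100 as positive and PBS as negative control; % lysis calculated.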
MIC (Streptococcus pneumoniae [2]),MIC (Streptococcus pneumoniae [4]),Structure (SMILES),IC50 [1],MIC (Acinetobacter baumannii),MIC (Escherichia coli),MIC (Klebsiella pneumoniae),MIC (Enterobacter cloacae),MIC (Pseudomonas aeruginosa),MIC (Enterococcus faecalis),MIC (Streptococcus agalactiae),MIC [3],MIC (Streptococcus pyogenes),selectivity ratio [5],CC50 (HepG2),CC50 (A549),selectivity ratio [6],MIC (Staphylococcus aureus [7]),MIC (Staphylococcus aureus [8]),MIC [9],hemolysis [10]
,64 µg/mL,Nc1cccc(Sc2ccc(C(=O)c3ccccc3C(=O)O)cc2[N+](=O)[O-])c1,,> 256 µg/mL,> 256 µg/mL,> 256 µg/mL,> 256 µg/mL,> 256 µg/mL,,,,,,,,,,,,
4 µg/mL,,O=C(O)c1ccc(Br)c(NCc2ccc(Sc3ccc(Cl)c(Cl)c3)c([N+](=O)[O-])c2)c1,,> 256 µg/mL,> 256 µg/mL,> 256 µg/mL,> 256 µg/mL,> 256 µg/mL,,,,,18,92.6 µM,67.7 µM,24,,,,
,,O=C(O)c1ccc(Cl)c(NCc2ccc(Sc3ccc(Cl)c(Cl)c3)c([N+](=O)[O-])c2)c1,15 µM,> 256 µg/mL,> 256 µg/mL,> 256 µg/mL,> 256 µg/mL,> 256 µg/mL,4 µg/mL,4 µg/mL,4 µg/mL,4 µg/mL,28,110 µM,116 µM,27,8 µg/mL,8 µg/mL,4 µg/mL,< 10%
,,O=C(O)c1cccc(NCc2ccc(Sc3ccc(Cl)c(Cl)c3)c([N+](=O)[O-])c2)c1,42.9 µM,> 256 µg/mL,> 256 µg/mL,> 256 µg/mL,> 256 µg/mL,> 256 µg/mL,8 µg/mL,8 µg/mL,8 µg/mL,8 µg/mL,,,,,8 µg/mL,8 µg/mL,8 µg/mL,
,,O=C(O)c1c(Cl)cccc1NCc1ccc(Sc2ccc(Cl)c(Cl)c2)c([N+](=O)[O-])c1,25.1 µM,> 256 µg/mL,> 256 µg/mL,> 256 µg/mL,> 256 µg/mL,> 256 µg/mL,8 µg/mL,4 µg/mL,8 µg/mL,2 µg/mL,11,97.7 µM,93.3 µM,12,8 µg/mL,8 µg/mL,4 µg/mL,
> 256 µg/mL,,O=C(O)c1ccccc1C(=O)c1ccc(Sc2ccccn2)c([N+](=O)[O-])c1,,> 256 µg/mL,> 256 µg/mL,> 256 µg/mL,> 256 µg/mL,> 256 µg/mL,,,,,,,,,,,,
> 256 µg/mL,,O=C(O)c1ccccc1C(=O)c1ccc(Nc2cccc3cccnc23)c([N+](=O)[O-])c1,,> 256 µg/mL,> 256 µg/mL,> 256 µg/mL,> 256 µg/mL,> 256 µg/mL,,,,,,,,,,,,

Structure (SMILES),MIC (Streptococcus pneumoniae [2]),MIC (Streptococcus pneumoniae [4]),IC50 [1],MIC (Acinetobacter baumannii),MIC (Escherichia coli),MIC (Klebsiella pneumoniae),MIC (Enterobacter cloacae),MIC (Pseudomonas aeruginosa),MIC (Enterococcus faecalis),MIC (Streptococcus agalactiae),MIC [3],MIC (Streptococcus pyogenes),selectivity ratio [5],CC50 (HepG2),CC50 (A549),selectivity ratio [6],MIC (Staphylococcus aureus [7]),MIC (Staphylococcus aureus [8]),MIC [9],hemolysis [10]
O=C(O)c1ccccc1C(=O)c1ccc(Sc2ccc(Cl)c(Cl)c2)cc1,16 µg/mL,,67 µM,> 256 µg/mL,> 256 µg/mL,> 256 µg/mL,> 256 µg/mL,> 256 µg/mL,,,,,,,,,,,,
CN[C@H](CC(C)C)C(=O)N[C@H]1C(=O)N[C@@H](CC(N)=O)C(=O)N[C@H]2C(=O)N[C@H]3C(=O)N[C@H](C(=O)N[C@H](C(=O)O)c4cc(O)cc(O)c4-c4cc3ccc4O)[C@H](O)c3ccc(c(Cl)c3)Oc3cc2cc(c3O[C@@H]2O[C@H](CO)[C@@H](O)[C@H](O)[C@H]2O[C@H]2C[C@](C)(N)[C@H](O)[C@H](C)O2)Oc2ccc(cc2Cl)[C@H]1O [VANCOMYCIN],1 µg/mL,,,,,,,,1 µg/mL,1 µg/mL,1 µg/mL,1 µg/mL,,,,,,,,
